Data published in ChEMBL document CHEMBL1139885, “De novo parallel design, synthesis and evaluation of inhibitors against the reverse transcriptase of human immunodeficiency virus type-1 and drug-resistant variants” (J Med Chem, 2007).
Active and inactive are the calls of the source. The calls are words filed in the database; no cut-off is given here.

Tests used:
[1] = molecular target: T1, Human immunodeficiency virus type 1 reverse transcriptase (Human immunodeficiency virus 1, UniProt Q72547); assay: Inhibition of DNA polymerase activity of HIV1 reverse transcriptase
[2] = molecular target: Human immunodeficiency virus type 1 reverse transcriptase (Human immunodeficiency virus 1) (UniProt Q72547); assay: Inhibition of reverse transcriptase binding to DNA assessed as formation of RT-DNA complex by gel mobility shift assay
How it was run: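 RT 1.5 pmol preincubated 10 min at 4 °C with compound at 250 and 625 µM final. Then 0.12 pmol 5'-32P-labeled 54-nt duplex DNA added, in 10 mM HEPES, 30 mM ammonium sulfate, 0.25 mM DTT, 0.1 mg/mL BSA, pH 8.0; 10 min 32 °C. Run on nondenaturing 6.5% polyacrylamide gel, TBE, 4 °C; autoradiography.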

[3] = Inhibition of RNase H activity of HIV1 reverse transcriptase; parameters: species or system Human immunodeficiency virus 1
How it was run: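 FRET assay: RT (6 nM) with fluorescein-RNA/DNA-dabcyl hybrid substrate, 1 mM DTT, ± inhibitor; fluorescence read after 30 min at 37 °C. Triplicates; IC50 interpolated from dose-response curves.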

[4] = Cytotoxicity against Jurkat cells by XTT assay; format: cell-based; conditions: human
How it was run: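 Jurkat cells; XTT read-out, absorbance 450 nm with 620 nm reference. CC50 = concentration reducing viability by 50% versus inhibitor-free control.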

[5] = molecular target: T1, Human immunodeficiency virus type 1 reverse transcriptase; assay: Inhibition of HIV1 wild type p66/p51 reverse transcriptase
How it was run: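 BH-10-derived p66/p51 RT, C-terminal His6 on p66, expressed in bacteria, Ni-NTA then cation exchange purified. Substrate mix: 50 µg/mL poly(rA)·oligo(dT)12-18, 50 µM dTTP, [3H]dTTP; 30 min 37 °C.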

[6] = Inhibition of drug-resistant reverse transcriptase L100I-K103 mutant; parameters: species or system Human immunodeficiency virus 1
How it was run: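 p66/p66 homodimer HIV-1 RT double mutant (His-tagged, E. coli-expressed, Ni-NTA purified). DNA polymerase activity: [3H]dTTP incorporation into poly(rA)n·oligo(dT)12-18. DMSO serial dilutions of inhibitor plus 14 ng RT in Tris-HCl pH 7.5/KCl/MgCl2, 10 min on ice, then substrate added, 30 min at 37 °C, scintillation counting. IC50 from a four-parameter logistic fit, from at least two experiments.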

[7] = Inhibition of drug-resistant reverse transcriptase […] mutant; parameters: species or system Human immunodeficiency virus 1
[8] = system: Human immunodeficiency virus 1; assay: Inhibition of DNA polymerase activity of reverse transcriptase pre-incubated with drug assessed as impairment of primer elongation by DNA polymerase primer-extension assay
How it was run: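 Primer extension: 5′-32P-labelled 15-mer primed on circular φX174am3 template (4 nM T/P). RT (1.6 nM) preincubated 30 min on ice, with inhibitor before T/P addition, or with T/P for 5 min before inhibitor. Buffer 6.6 mM Tris-HCl pH 8.0, 4 mM DTT, 6 mM MgCl2, 33 mM NaCl, BSA, 20 µM each dNTP. Run 30 min at 37 °C; products resolved on gel and viewed by autoradiography.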

| SMILES | IC50 [1] | IC50 [3] | CC50 [4] | further results |
| --- | --- | --- | --- | --- |
| NC(=O)c1scnc1-c1ccc(Cl)c(Br)c1 | 87.5 µM |  |  |  |
| C[C@@H]1CC=C2[C@@H](CCC[C@@]2(C)CC[C@@]2(C)C3=CCCC(C)(C)[C@H]3CC[C@@H]2C)[C@]1(C)Cc1cc(OS(=O)(=O)O)ccc1OS(=O)(=O)O |  |  |  | Activity [2]: Active |
| N#CCC(=O)c1cccc(-c2ccccc2)c1 | 33.4 µM | 84 µM | 233 µM |  |
| NC(=O)c1[nH]cnc1-c1cccc(-c2ccccc2)c1 | > 312 µM |  |  |  |
| NC(=O)c1scnc1-c1cccc(I)c1 | > 312 µM |  |  |  |
| NC(=O)c1[nH]cnc1-c1ccccc1 | 300 µM |  |  |  |
| CCOP(=O)(OCC)Oc1cccc(C(=O)CC#N)c1 | 64.3 µM | 112 µM | > 312 µM |  |
| NC(=O)CC(=O)c1cccc(Cl)c1 | > 312 µM |  |  |  |
| NC(=O)c1scnc1-c1cccc(-c2ccccc2)c1 | > 312 µM |  |  |  |
| NC(=O)c1[nH]cnc1-c1cccc(C(=O)c2ccccc2)c1 | > 312 µM |  |  |  |
| NC(=O)c1sc(N)nc1-c1cccc(C(=O)c2ccccc2)c1 | 44.1 µM | > 312 µM | > 312 µM |  |
| NC(=O)CC(=O)c1cccc(C(=O)c2ccccc2)c1 | > 312 µM |  |  |  |
| NC(=O)c1[nH]cnc1-c1cccc(Cl)c1 | 79.8 µM | > 312 µM | > 312 µM |  |
| N#CCC(=O)Cc1cccc(I)c1 | 3.5 µM | 20 µM | 247 µM | IC50 [5]: 3.5 µM; IC50 [6]: 9.4 µM; Activity [2]: inactive; IC50 [7]: 9.9 µM; Activity [8]: Active |
| N#CCC(=O)c1cccc(Cl)c1 | 4.1 µM | 28 µM | > 312 µM |  |
| NC(=O)CC(=O)c1cccc(I)c1 | 29.6 µM | > 312 µM | > 312 µM |  |
| NC(=O)c1scnc1-c1ccccc1 | 283 µM |  |  |  |
| NC(=O)c1sc(N)nc1-c1cccc(-c2ccccc2)c1 | 59.2 µM | 249 µM | 244 µM |  |
| Cc1ccnc2c1NC(=O)c1cccnc1N2C1CC1 |  |  |  | Activity [2]: inactive; Activity [8]: Active |
| NC(=O)c1sc(N)nc1-c1cccc(Cl)c1 | 54.4 µM | > 312 µM | > 312 µM |  |
| NC(=O)c1sc(N)nc1-c1ccc(Cl)c(Br)c1 | 118 µM |  |  |  |
| N#CCC(=O)c1ccc(Cl)c(Br)c1 | > 312 µM |  |  |  |
| NC(=O)c1scnc1-c1cccc(C(=O)c2ccccc2)c1 | 16.3 µM | 77 µM | > 312 µM |  |
| NC(=O)c1[nH]cnc1-c1ccc(Cl)c(Br)c1 | 9.9 µM | 41 µM | 213 µM | IC50 [5]: 9.9 µM; IC50 [6]: 19.8 µM; Activity [2]: inactive; IC50 [7]: 26.4 µM |
| N#CCC(=O)c1cccc(I)c1 | > 312 µM |  |  |  |
| NC(=O)c1sc(N)nc1-c1ccccc1 | 80.7 µM | > 312 µM | > 312 µM |  |
| NC(=O)CC(=O)c1cccc(-c2ccccc2)c1 | > 312 µM |  |  |  |
| NC(=O)c1sc(N)nc1-c1cccc(I)c1 | 125 µM |  |  |  |
| N#CCC(=O)c1cccc(C(=O)c2ccccc2)c1 | 9.8 µM | 98 µM | 251 µM |  |
